Reference: ChEMBL document CHEMBL4396943, “The tetrahydroxanthone-dimer phomoxanthone A is a strong inducer of apoptosis in cisplatin-resistant solid cancer cells” (Bioorg Med Chem, 2019)
Activity calls are given as the source filed them. The rule behind the calls is not given here.

Legend:
A2780 [1] = experiment: Antiproliferative activity against human A2780 cells assessed as reduction in cell viability incubated for 72 hrs by MTT assay; format: functional, cell-based; settings: A2780, 72 h
Method in brief: (§1)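 Cells seeded overnight in 96-well plates, then exposed to increasing concentrations (compound dissolved in DMSO, diluted in medium) for the stated time. MTT (5 mg/ml in PBS) added for 15 min, formazan dissolved in DMSO, absorbance read at 544 nm minus 690 nm background. IC50 = concentration giving 50% signal decrease. At least three independent experiments in triplicate.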

KYSE-510 = experiment: Potency index, ratio of cisplatin IC50 to compound IC50 for antiproliferative activity in cisplatin resistant human KYSE-510 cells assessed as reduction in cell viability incubated for 72 hrs by MTT assay; format: functional
Method in brief: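 Cells seeded in 96-well plates overnight, exposed 72 h to increasing concentrations. MTT (5 mg/ml) added for 15 min, formazan dissolved in DMSO, absorbance read at 544 nm with 690 nm background subtracted. IC50 is the concentration reducing signal by 50%. Three independent experiments in triplicate. CisR sublines made by weekly intermittent cisplatin exposure for 24–30 weeks.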

A2780cisR [2] = experiment: Antiproliferative activity against human A2780cisR cells assessed as reduction in cell viability incubated for 48 hrs by MTT assay; format: functional, cell-based; method in brief: as §1
A2780cisR [3] = experiment: Ratio of IC50 for antiproliferative activity in human A2780cisR cells assessed as reduction in cell viability incubated for 24 hrs by MTT assay to IC50 for antiproliferative activity in human A2780cisR cells assessed as reduction in cell viability incubated for 72 hrs by MTT assay; format: functional
Method in brief: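 MTT assay as for the viability IC50s (overnight seeding, MTT 15 min, DMSO solubilisation, 544/690 nm), with PXA incubation for 24 h versus 72 h. IC50 is the concentration giving a 50% signal decrease. At least three independent experiments.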

A2780 [4] = experiment: Cell cycle arrest in human A2780 cells assessed as accumulation at G1 phase incubated for 24 hrs by propidium iodide staining based flow cytometry; format: functional
Method in brief: (§2)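 After 24 h exposure, cells washed in ice-cold PBS. About 2 million cells fixed in cold 70% ethanol at −20 °C for at least 24 h. Stained with 0.1% Triton X-100, 200 µg/ml RNase A and 20 µg/ml propidium iodide in PBS, 15 min at 37 °C in the dark. DNA content read by flow cytometry with doublet discrimination. Medium as untreated control, paclitaxel as G2/M control. Three independent experiments.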

J82 [5] = experiment: Cell cycle arrest in human J82 cells assessed as accumulation at G1 phase at 1 uM incubated for 24 hrs by propidium iodide staining based flow cytometry (reference value: 69.6%); format: functional; method in brief: as §2
J82 [6] = experiment: Cell cycle arrest in cisplatin resistant human J82 cells assessed as accumulation at G1 phase at 5 uM incubated for 24 hrs by propidium iodide staining based flow cytometry (reference value: 78.1%); format: functional; method in brief: as §2
A2780 [7] = experiment: Induction of apoptosis in human A2780 cells assessed as depolarization of mitochondrial membrane potential incubated for 1 hr by TMRE staining based flow cytometry; format: functional, cell-based
Method in brief: (§3)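 Cells seeded overnight; complete medium swapped for FBS-free medium just before treatment to avoid TMRE ester cleavage. Exposure to PXA for 1 h, 2 h or 24 h. TMRE staining 20 min, cells collected by trypsinisation, ΔΨm read by flow cytometry. Medium served as negative control, 20 µM CCCP as positive control. Mean ± SEM reported.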

J82 [8] = experiment: Induction of apoptosis in human J82 cells assessed as depolarization of mitochondrial membrane potential incubated for 2 hrs by TMRE staining based flow cytometry; format: functional, cell-based; method in brief: as §3
A2780cisR [9] = experiment: Induction of apoptosis in human A2780cisR cells assessed as depolarization of mitochondrial membrane potential at 1 uM incubated for 2 hrs by TMRE staining based flow cytometry; format: functional; method in brief: as §3
J82 [10] = experiment: Induction of apoptosis in cisplatin resistant human J82 cells assessed as mitochondrial membrane potential at 1 uM incubated for 2 hrs by hoechst 33342 staining based fluorescence microscopy; format: functional, cell-based
Method in brief: (§4)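 J82CisR cells exposed 2 h, then labelled with TMRE and Hoechst 33342 for 20 min. TMRE signal imaged on a high-content fluorescence imaging platform. Untreated medium control and 20 µM CCCP positive control.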

A2780 [11] = experiment: Induction of apoptosis in human A2780 cells assessed as increase in intracellular calcium level at 10 to 30 uM incubated for 30 mins in presence of 1 mM extracellular calcium by fluorimetry; format: functional, cell-based
Method in brief: (§5)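 Cells seeded in 96-well plates overnight, washed twice with Krebs-HEPES buffer, loaded 1 h at 37 °C in the dark with Oregon Green BAPTA-1 AM (final 3 µM) and Pluronic F-127. Buffer replaced, PXA added, fluorescence at 544 nm recorded for 30 min, with or without 1 mM extracellular Ca2+. Three experiments, mean ± SEM.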

A2780cisR [12] = experiment: Induction of apoptosis in human A2780cisR cells assessed as increase in intracellular calcium level at 10 to 30 uM incubated for 30 mins in presence of 1 mM extracellular calcium by fluorimetry; format: functional, cell-based; method in brief: as §5
J82 [13] = experiment: Induction of apoptosis in cisplatin resistant human J82 cells assessed as increase in activation of caspase 3/7 at 30 uM incubated for 24 hrs by hoechst 33342 staining based fluorescence microscopy (reference value: 0.5%); format: functional
A2780cisR [14] = experiment: Induction of apoptosis in human A2780cisR cells assessed as increase in caspase 3 cleavage at 5 uM incubated for 24 hrs by proteome profiler analysis; format: functional, cell-based
Method in brief: (§6)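 A2780 and A2780CisR cells treated 24 h with 5 µM PXA; apoptosis-related proteins profiled with a human apoptosis antibody array following kit instructions.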

A2780cisR [15] = experiment: Induction of apoptosis in human A2780cisR cells assessed as decrease in claspin expression at 5 uM incubated for 24 hrs by proteome profiler analysis; format: functional, cell-based; method in brief: as §6
A2780cisR [16] = experiment: Induction of apoptosis in human A2780cisR cells assessed as plasma membrane damage at 1 to 10 uM incubated for 24 hrs by propidium iodide staining based flow cytometry; format: functional, cell-based
Method in brief: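 Cells exposed to PXA for 24 h, trypsinised, pelleted at 4 °C, stained with 100 µg/ml propidium iodide, diluted in sheath fluid and read by flow cytometry. Positive control was 0.2% Triton X-100 (20 min). Three experiments, mean ± SEM.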

J82 [17] = experiment: Induction of apoptosis in cisplatin resistant human J82 cells assessed as depolarization of mitochondrial membrane potential at 5 to 10 uM incubated for 2 hrs by hoechst 33342 staining based fluorescence microscopy; format: functional; method in brief: as §4
A2780 [18] = experiment: Induction of apoptosis in human A2780 cells assessed as depolarization of mitochondrial membrane potential afer 24 hrs by TMRE staining based flow cytometry; format: functional, cell-based
Method in brief: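 Cells seeded overnight; medium switched to FBS-free just before treatment to avoid TMRE ester cleavage. Exposure 1 h, 2 h or 24 h, then TMRE staining for 20 min. Cells trypsinized, centrifuged at 4 °C and read by flow cytometry. Medium as negative control, 20 µM CCCP as positive control. […]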

A2780cisR [19] = experiment: Induction of apoptosis in human A2780cisR cells assessed as depolarization of mitochondrial membrane potential after 24 hrs by TMRE staining based flow cytometry; format: functional, cell-based; method in brief: as §3

With `CC(=O)OC[C@]12Oc3c(-c4ccc(O)c5c4O[C@@]4(COC(C)=O)C(=C(O)C[C@@H](C)[C@H]4OC(C)=O)C5=O)ccc(O)c3C(=O)C1=C(O)C[C@@H](C)[C@H]2OC(C)=O` [PHOMOXANTHONE A] the IC50 (A2780 [1]; read-out: IC50) was 580 nM, the IC50 (A2780 [1]; read-out: pIC50 (converted)) was 575 nM and the “Ratio IC50” value (KYSE-510) was 2 - 10. The IC50 (A2780cisR [2]; read-out: IC50) was 1180 nM, the IC50 (A2780cisR [2]; read-out: pIC50 (converted)) was 1170 nM and the “Ratio IC50” value (A2780cisR [3]) was 1.4. The Activity (A2780 [4]) was “Dose-dependent effect”, the Activity (J82 [5]) was 65% and the Activity (J82 [6]) was 79.3%. The Activity (A2780 [7]) was “Dose-dependent effect”, the IC50 (A2780 [7]; A2780, 1 h) was 1010 nM and the Activity (J82 [8]) was “Dose-dependent effect”. The IC50 (J82 [8]; J82, 2 h) was 3340 nM, the Activity (A2780cisR [9]) was 50% and the Activity (J82 [10]) was “inactive”. The Activity (A2780 [11]) was “Active”, the Activity (A2780cisR [12]) was “Active” and the Activity (J82 [13]) was 90%. The Activity (A2780cisR [14]) was “Active”, the Activity (A2780cisR [15]) was “Active” and the Activity (A2780cisR [16]) was “inactive”. The Activity (J82 [17]) was 100%, the Activity (A2780 [18]) was “Dose-dependent effect” and the Activity (A2780cisR [19]) was “Dose-dependent effect”.
